# Laboratory results reported in ChEMBL document CHEMBL4041486, “Vobasinyl-Iboga Alkaloids from Tabernaemontana elegans: Cell Cycle Arrest and Apoptosis-Inducing Activity in HCT116 Colon Cancer Cells” (J Nat Prod, 2016).
# Legend:
# HCT-116 [1] = assay: Cell cycle arrest in human HCT116 cells assessed as accumulation at G1 phase at 2 times antiproliferative IC50 after 24 hrs by propidium iodide staining based flow cytometry (reference value: 31%); assay type: functional
# HCT-116 [2] = assay: Induction of apoptosis in human HCT116 cells assessed as caspase-3/7 activation at antiproliferative IC50 after 24 hrs by Caspase-Glo assay relative to 5-fluorouracil; assay type: functional
# In short: (§1)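 HCT116 at 5000 cells/well exposed 24 h. Caspase-Glo 3/7 reagent (DEVD-aminoluciferin substrate) 75 μL/well, 30 min room temperature for lysis and signal build-up; luminescence read. Activity expressed as fold of the reference treatment (DMSO vehicle or 5-FU); mean ± SEM, at least three experiments.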
# HCT-116 [3] = assay: Cell cycle arrest in human HCT116 cells assessed as accumulation at S phase at 2 times antiproliferative IC50 after 24 hrs by propidium iodide staining based flow cytometry (reference value: 38.8%); assay type: functional
# HCT-116 [4] = assay: Induction of apoptosis in human HCT116 cells assessed as caspase-3/7 activation at antiproliferative IC50 after 24 hrs by Caspase-Glo assay relative to DMSO control; assay type: functional; in short: as §1
# HCT-116 [5] = assay: Cell cycle arrest in human HCT116 cells assessed as accumulation at G2/M phase at antiproliferative IC50 after 24 hrs by propidium iodide staining based flow cytometry (reference value: 30.2%); assay type: functional
# HCT-116 [6] = assay: Cell cycle arrest in human HCT116 cells assessed as accumulation at G2/M phase at 2 times antiproliferative IC50 after 24 hrs by propidium iodide staining based flow cytometry (reference value: 30.2%); assay type: functional
# HCT-116 [7] = assay: Induction of apoptosis in human HCT116 cells assessed as apoptotic nuclei at 2 times antiproliferative IC50 after 24 hrs by Hoechst 33258 staining based fluorescence microscopic method (reference value: <2%); assay type: functional
# In short: (§2)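 HCT116 seeded 150 000 cells per 35 mm dish; treated 24 h, fixed in 4% paraformaldehyde in PBS pH 7.4, 10 min 25 °C, stained Hoechst 33258 5 μg/mL, 5 min. Fluorescence microscopy; condensed or fragmented chromatin scored apoptotic; three random fields of about 100 nuclei per sample; percent apoptotic nuclei, mean ± SEM, ≥3 experiments.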
# HCT-116 [8] = assay: Induction of apoptosis in human HCT116 cells assessed as apoptotic nuclei at antiproliferative IC50 after 24 hrs by Hoechst 33258 staining based fluorescence microscopic method (reference value: <2%); assay type: functional; in short: as §2
# HCT-116 [9] = assay: Growth inhibition of human HCT116 cells after 72 hrs by MTS assay; assay type: functional, cell-based; conditions: HCT-116, 72 h
# In short: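 HCT116 grown in McCoy's 5A, 10% FBS, 37 °C, 5% CO2; 5000 cells/well; compound in DMSO added 24 h after plating, 72 h exposure. Viability by MTS/PMS reduction to formazan, absorbance 490 nm. IC50 with 95% CI by curve fit; at least three independent experiments.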
# HCT-116 [10] = assay: Cell cycle arrest in human HCT116 cells assessed as accumulation at G1 phase at antiproliferative IC50 after 24 hrs by propidium iodide staining based flow cytometry (reference value: 31%); assay type: functional
# HCT-116 [11] = assay: Cytotoxicity against human HCT116 cells assessed as cell death at antiproliferative IC50 after 72 hrs by LDH release assay relative to control; assay type: functional
# In short: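 HCT116 cells grown in McCoy's 5A with 10% FBS at 37 °C, 5% CO2, and treated 24 h after plating for 72 h with compound or DMSO vehicle. Supernatants were spun at 250g for 2 min, and attached cells were lysed. LDH reagent was added for 15 min at room temperature in the dark, and absorbance was read at 490/620 nm. Release = supernatant/(supernatant + lysate) LDH, fold over DMSO; mean ± SEM, ≥3 experiments.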
# HCT-116 [12] = assay: Cell cycle arrest in human HCT116 cells assessed as accumulation at S phase at antiproliferative IC50 after 24 hrs by propidium iodide staining based flow cytometry (reference value: 38.8%); assay type: functional
# HepG2 = assay: Growth inhibition of human HepG2 cells after 72 hrs by MTS assay; assay type: functional, cell-based; conditions: HepG2, 72 h
# In short: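 HepG2 grown in DMEM with 10% FBS and 1% nonessential amino acids; 5000 cells/well; medium replaced with DMSO-dissolved compound 24 h post-seeding, 72 h exposure. MTS formazan absorbance read at 490 nm. IC50 derived with 95% CI; at least three independent experiments.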
compound,measurement,setting,value
CC[C@H]1CN(C)[C@H]2Cc3c([nH]c4ccccc34)[C@H](c3cc4c5c([nH]c4cc3OC)C3(C(=O)OC)C[C@@H]4C[C@H](CC)[C@@H]3N(CC5)C4)C[C@@H]1C2C(=O)OC (stereo partly drawn),Activity,HCT-116 [1],27.7%
same,fold change (FC),HCT-116 [2],1.5 - 3.7
same,Activity,HCT-116 [3],28.5%
same,fold change (FC),HCT-116 [4],1.6 - 5.2
same,Activity,HCT-116 [5],75.7 - 77%
same,Activity,HCT-116 [6],43.8 - 47%
same,Activity,HCT-116 [7],40%
same,Activity,HCT-116 [8],31%
same,IC50,HCT-116 [9],8.5 µM
same,Activity,HCT-116 [10],2.39%
same,fold change (FC),HCT-116 [11],2.5 - 2.8
same,Activity,HCT-116 [12],21.9%
same,IC50,HepG2,> 10 µM
CC[C@@H]1CN(C)[C@H]2Cc3c([nH]c4ccccc34)[C@H](c3c(OC)ccc4c5c([nH]c34)C3(C(=O)OC)C[C@@H]4C[C@H](CC)[C@@H]3N(CC5)C4)C[C@@H]1C2C(=O)OC (stereo partly drawn),IC50,HCT-116 [9],> 10 µM
same,IC50,HepG2,> 10 µM
CC[C@H]1CN(C)[C@H]2Cc3c([nH]c4ccccc34)[C@H](c3c(OC)ccc4c5c([nH]c34)C3(C(=O)OC)CC4C[C@H](CC)[C@@H]3N(CC5)C4=O)C[C@@H]1C2C(=O)OC (stereo partly drawn),Activity,HCT-116 [1],62 - 67.2%
same,fold change (FC),HCT-116 [2],1.5 - 3.7
same,Activity,HCT-116 [3],15.9%
same,fold change (FC),HCT-116 [4],1.6 - 5.2
same,Activity,HCT-116 [5],21.8%
same,Activity,HCT-116 [6],16.9%
same,Activity,HCT-116 [7],25%
same,Activity,HCT-116 [8],16%
same,IC50,HCT-116 [9],> 10 µM
same,Activity,HCT-116 [10],41.7 - 46%
same,fold change (FC),HCT-116 [11],2.5 - 2.8
same,Activity,HCT-116 [12],36.5%
same,IC50,HepG2,> 10 µM
CC[C@H]1CN(C)[C@H]2Cc3c([nH]c4ccccc34)[C@H](c3cc4c5c([nH]c4cc3OC)C3(C(=O)OC)CC4C[C@H](CC)[C@@H]3N(CC5)C4=O)C[C@@H]1C2C(=O)OC (stereo partly drawn),Activity,HCT-116 [1],32%
same,fold change (FC),HCT-116 [2],1.5 - 3.7
same,Activity,HCT-116 [3],17.5%
same,fold change (FC),HCT-116 [4],1.6 - 5.2
same,Activity,HCT-116 [5],26.2 - 32%
same,Activity,HCT-116 [6],44 - 50.5%
same,Activity,HCT-116 [7],37%
same,Activity,HCT-116 [8],16%
same,IC50,HCT-116 [9],8.8 µM
same,Activity,HCT-116 [10],34.4%
same,fold change (FC),HCT-116 [11],2.5 - 2.8
same,Activity,HCT-116 [12],39.4%
same,IC50,HepG2,> 10 µM
CC[C@H]1CN(C)[C@H]2Cc3c([nH]c4ccccc34)[C@H](c3c(OC)ccc4c5c([nH]c34)C3(C(=O)OC)C[C@@H]4C[C@H]([C@H](C)O)[C@@H]3N(CC5)C4)C[C@@H]1C2C(=O)OC (stereo partly drawn),Activity,HCT-116 [1],55 - 65%
same,fold change (FC),HCT-116 [2],1.5 - 3.7
same,Activity,HCT-116 [3],19.3%
same,fold change (FC),HCT-116 [4],1.6 - 5.2
same,Activity,HCT-116 [5],18.5%
same,Activity,HCT-116 [6],15.7%
same,Activity,HCT-116 [7],13%
same,Activity,HCT-116 [8],11%
same,IC50,HCT-116 [9],8.4 µM
same,Activity,HCT-116 [10],42.3 - 49%
same,fold change (FC),HCT-116 [11],2.5 - 2.8
same,Activity,HCT-116 [12],39.3%
same,IC50,HepG2,> 10 µM
O=c1[nH]cc(F)c(=O)[nH]1 [FLUOROURACIL],Activity,HCT-116 [1],39.8%
same,Activity,HCT-116 [3],55.7%
same,Activity,HCT-116 [5],0%
same,Activity,HCT-116 [6],4.48%
same,IC50,HCT-116 [9],2.5 µM
same,Activity,HCT-116 [10],21.3%
same,fold change (FC),HCT-116 [11],2.2 - 2.5
same,Activity,HCT-116 [12],78.7%
same,IC50,HepG2,> 10 µM
